Laboratory results from ChEMBL document CHEMBL1152460, “Phenotypic characterization of resistant Val36 variants of hepatitis C virus NS3-4A serine protease” (Antimicrob Agents Chemother, 2008).

Tests used:
[1] = test system: Hepatitis C virus; test: Inhibition of wild type HCV genotype 1b NS3 protease expressed in Escherichia coli BL21 (DE3); design: species or system Hepatitis C virus subtype 1b
Summary of the method: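 NS3 protease domain (genotype 1a isolate 3201 or 1b isolate 3111) induced 5 h with 1 mM IPTG at 25°C and purified by Talon affinity and gel filtration. Preincubated with 5 μM KK4A cofactor peptide, then with inhibitor 60 min at 30°C. Then 20 min at 30°C with 5 μM RET-S1 FRET depsipeptide, reading product release at 10–20% turnover. IC50(1 h) by curve fit; 3–5 independent experiments, mean ± SD.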

[2] = Inhibition of wild type HCV genotype 1a NS3 protease expressed in Escherichia coli BL21 (DE3) measured after 1 hr
[3] = test system: Hepatitis C virus; test: Antiviral activity against HCV Con1-mADE replicon with NS3 serine protease V36A/R155K double mutation in human HuH7 cells after 48 hrs by RNA replicon assay relative to wild type; type: functional, Hepacivirus hominis, subtype 1b Con1-mADE, Huh-7
Summary of the method: (§1)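 Stable genotype 1b Con1 subgenomic neo replicon cell lines carried three adaptive mutations. They were made by electroporating T7 runoff transcripts (ScaI-linearized template) into naive Huh-7 cells, selected with 0.5 mg/ml G418 and kept in 0.25 mg/ml. Mutations were confirmed by RT-PCR sequencing. EC50 came from a 48-h assay, at least three independent assays, mean ± SD. Fold change = variant mean EC50 / wild-type EC50.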

[4] = test system: Hepatitis C virus; test: Antiviral activity against HCV Con1-mADE replicon with NS3 serine protease V36A/R155T double mutation in human HuH7 cells after 48 hrs by RNA replicon assay; type: functional, organism-based, Hepacivirus hominis; details: subtype 1b Con1-mADE, Huh-7, 48 h; summary of the method: as §1
[5] = test system: Hepatitis C virus; test: Antiviral activity against HCV Con1-mADE replicon with NS3 serine protease V36G mutation in human HuH7 cells after 48 hrs by RNA replicon assay; type: functional, organism-based, Hepacivirus hominis; details: subtype 1b Con1-mADE, Huh-7, 48 h; summary of the method: as §1
[6] = target: NS3 protease (Hepacivirus C, UniProt C1KIQ2, V36L); test: Inhibition of HCV genotype 1a NS3 protease V36L mutant expressed in Escherichia coli BL21 (DE3); design: species or system Hepatitis C virus subtype 1a
Summary of the method: (§2)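 NS3 protease domain (genotype 1a isolate 3201 or 1b isolate 3111) was expressed in E. coli BL21(DE3) with 5 h, 1 mM IPTG at 25°C, then purified by Talon and gel filtration. Enzyme was preincubated with 5 μM KK4A cofactor (10 min 25°C, 10 min 30°C), then inhibitor 60 min at 30°C, then 5 μM RET-S1 FRET substrate 20 min at 30°C. Substrate turnover was 10–20%. IC50(1 h) was fitted; 3–5 experiments, mean ± SD.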

[7] = test system: Hepatitis C virus; test: Antiviral activity against HCV Con1-mADE replicon with NS3 serine protease V36A/T54A double mutation in human HuH7 cells after 48 hrs by RNA replicon assay relative to wild type; type: functional, Hepacivirus hominis, subtype 1b Con1-mADE, Huh-7
Summary of the method: (§3)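 Stable HCV genotype 1b subgenomic replicon (Con1-mADE, neo) cell lines made by electroporating ScaI-linearized T7 runoff RNA into naïve Huh-7 cells; selected in 0.5 mg/ml G418, maintained in 0.25 mg/ml; NS3 substitutions confirmed by RT-PCR sequencing. EC50 from 48-h replicon RNA reduction assay, ≥3 independent experiments, mean ± SD; fold change = variant mean EC50 / wild-type mean EC50.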

[8] = test system: Hepatitis C virus; test: Antiviral activity against HCV Con1-mADE replicon with NS3 serine protease V36A/R155T double mutation in human HuH7 cells after 48 hrs by RNA replicon assay relative to wild type; type: functional, Hepacivirus hominis, subtype 1b Con1-mADE, Huh-7; summary of the method: as §1
[9] = test system: Hepatitis C virus; test: Selectivity ratio of IC50 for HCV genotype 1b NS3 protease V36A mutant to IC50 for wild type HCV genotype 1b NS3 protease; design: species or system Hepatitis C virus subtype 1b
Summary of the method: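 Purified genotype 1b NS3 protease domain (wild-type isolate 3111 or V36A), E. coli BL21(DE3)-expressed, preincubated with 5 μM KK4A cofactor peptide 10 min 25°C then 10 min 30°C; inhibitor 60 min 30°C; then 5 μM RET-S1 FRET depsipeptide 20 min 30°C, 10–20% turnover. IC50(1 h) fitted; fold change = variant/wild-type IC50, 3–5 independent experiments, mean ± SD.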

[10] = test system: Hepatitis C virus; test: Antiviral activity against wild type Con1-mADE HCV replicon in human HuH7 cells after 48 hrs by RNA replicon assay; type: functional, organism-based, Hepacivirus hominis; details: subtype 1b Con1-mADE, Huh-7, 48 h; summary of the method: as §1
[11] = test system: Hepatitis C virus; test: Antiviral activity against HCV Con1-mADE replicon with NS3 serine protease V36M/R155K double mutation in human HuH7 cells after 48 hrs by RNA replicon assay; type: functional, organism-based, Hepacivirus hominis; details: subtype 1b Con1-mADE, Huh-7, 48 h; summary of the method: as §1
[12] = test system: Hepatitis C virus; test: Antiviral activity against HCV genotype 1 infected in patient assessed as logarithmic maximal reduction in plasma HCV RNA level at 750 mg dosed every 8 hrs measured after 14 days; type: functional, Hepacivirus hominis
[13] = target: NS3 protease (Hepacivirus C, UniProt C1KIQ2, V36M); test: Inhibition of HCV genotype 1a NS3 protease V36M mutant expressed in Escherichia coli BL21 (DE3); design: species or system Hepatitis C virus subtype 1a; summary of the method: as §2
[14] = test system: Hepatitis C virus; test: Antiviral activity against HCV Con1-mADE replicon with NS3 serine protease V36L mutation in human HuH7 cells after 48 hrs by RNA replicon assay relative to wild type; type: functional, Hepacivirus hominis, subtype 1b Con1-mADE, Huh-7; summary of the method: as §1
[15] = test system: Hepatitis C virus; test: Antiviral activity against HCV Con1-mADE replicon with NS3 serine protease V36G mutation in human HuH7 cells after 48 hrs by RNA replicon assay relative to wild type; type: functional, Hepacivirus hominis, subtype 1b Con1-mADE, Huh-7; summary of the method: as §3
[16] = test system: Hepatitis C virus; test: Inhibition of HCV genotype 1b NS3 protease V36A mutant expressed in Escherichia coli BL21 (DE3); design: species or system Hepatitis C virus subtype 1b; summary of the method: as §2
[17] = test system: Hepatitis C virus; test: Antiviral activity against HCV Con1-mADE replicon with NS3 serine protease T54A mutation in human HuH7 cells after 48 hrs by RNA replicon assay relative to wild type
[18] = test system: Hepatitis C virus; test: Antiviral activity against HCV Con1-mADE replicon with NS3 serine protease T54A mutation in human HuH7 cells after 48 hrs by RNA replicon assay; details: subtype 1b Con1-mADE, Huh-7, 48 h
[19] = test system: Hepatitis C virus; test: Antiviral activity against HCV Con1-mADE replicon with NS3 serine protease V36M/R155K double mutation in human HuH7 cells after 48 hrs by RNA replicon assay relative to wild type; type: functional, Hepacivirus hominis, subtype 1b Con1-mADE, Huh-7; summary of the method: as §1
[20] = test system: Hepatitis C virus; test: Antiviral activity against HCV Con1-mADE replicon with NS3 serine protease V36M mutation in human HuH7 cells after 48 hrs by RNA replicon assay relative to wild type; type: functional, Hepacivirus hominis, subtype 1b Con1-mADE, Huh-7; summary of the method: as §1
[21] = test system: Hepatitis C virus; test: Antiviral activity against HCV Con1-mADE replicon with NS3 serine protease V36A/R155K double mutation in human HuH7 cells after 48 hrs by RNA replicon assay; type: functional, organism-based, Hepacivirus hominis; details: subtype 1b Con1-mADE, Huh-7, 48 h; summary of the method: as §1
[22] = test system: Hepatitis C virus; test: Antiviral activity against HCV Con1-mADE replicon with NS3 serine protease V36M/R155T double mutation in human HuH7 cells after 48 hrs by RNA replicon assay relative to wild type; type: functional, Hepacivirus hominis, subtype 1b Con1-mADE, Huh-7; summary of the method: as §1
[23] = test system: Hepatitis C virus; test: Antiviral activity against HCV genotype 1 infected in patient assessed as log10 reduction in plasma HCV RNA level at 750 mg dosed every 8 hrs measured after 2 days; type: functional, Hepacivirus hominis
[24] = test system: Hepatitis C virus; test: Antiviral activity against HCV Con1-mADE replicon with NS3 serine protease V36M/R155T double mutation in human HuH7 cells after 48 hrs by RNA replicon assay; type: functional, organism-based, Hepacivirus hominis; details: subtype 1b Con1-mADE, Huh-7, 48 h; summary of the method: as §1
[25] = target: NS3 protease (Hepacivirus C, UniProt C1KIQ2, R155K/V36M); test: Inhibition of HCV genotype 1a NS3 protease V36M/R155K double mutant expressed in Escherichia coli BL21 (DE3); design: species or system Hepatitis C virus subtype 1a; summary of the method: as §2
[26] = test system: Hepatitis C virus; test: Antiviral activity against HCV Con1-mADE replicon with NS3 serine protease V36L mutation in human HuH7 cells after 48 hrs by RNA replicon assay; type: functional, organism-based, Hepacivirus hominis; details: subtype 1b Con1-mADE, Huh-7, 48 h; summary of the method: as §1
[27] = test system: Hepatitis C virus; test: Antiviral activity against HCV Con1-mADE replicon with NS3 serine protease V36M/A156T double mutation in human HuH7 cells after 48 hrs by RNA replicon assay relative to wild type; type: functional, Hepacivirus hominis, subtype 1b Con1-mADE, Huh-7; summary of the method: as §3
[28] = test system: Hepatitis C virus; test: Antiviral activity against HCV Con1-mADE replicon with NS3 serine protease V36A mutation in human HuH7 cells after 48 hrs by RNA replicon assay relative to wild type; type: functional, Hepacivirus hominis, subtype 1b Con1-mADE, Huh-7; summary of the method: as §1
[29] = test system: Hepatitis C virus; test: Antiviral activity against HCV Con1-mADE replicon with NS3 serine protease V36A mutation in human HuH7 cells after 48 hrs by RNA replicon assay; type: functional, organism-based, Hepacivirus hominis; details: subtype 1b Con1-mADE, Huh-7, 48 h; summary of the method: as §1
[30] = test system: Hepatitis C virus; test: Antiviral activity against HCV Con1-mADE replicon with NS3 serine protease V36M/A156T double mutation in human HuH7 cells after 48 hrs by RNA replicon assay; type: functional, organism-based, Hepacivirus hominis; details: subtype 1b Con1-mADE, Huh-7, 48 h; summary of the method: as §1
[31] = test system: Hepatitis C virus; test: Antiviral activity against HCV Con1-mADE replicon with NS3 serine protease V36M mutation in human HuH7 cells after 48 hrs by RNA replicon assay; type: functional, organism-based, Hepacivirus hominis; details: subtype 1b Con1-mADE, Huh-7, 48 h; summary of the method: as §1
[32] = test system: Hepatitis C virus; test: Antiviral activity against HCV Con1-mADE replicon with NS3 serine protease V36A/T54A double mutation in human HuH7 cells after 48 hrs by RNA replicon assay; type: functional, organism-based, Hepacivirus hominis; details: subtype 1b Con1-mADE, Huh-7, 48 h; summary of the method: as §1

| SMILES | fold change (FC) [3] | EC50 [4] | fold change (FC) [8] | EC50 [10] | EC50 [11] | fold change (FC) [14] | EC50 [18] | fold change (FC) [19] | fold change (FC) [20] | EC50 [21] | fold change (FC) [22] | EC50 [24] | fold change (FC) [28] | EC50 [29] | EC50 [31] | further results |
| --- | --- | --- | --- | --- | --- | --- | --- | --- | --- | --- | --- | --- | --- | --- | --- | --- |
| CCC[C@H](NC(=O)[C@@H]1[C@H]2CCC[C@H]2CN1C(=O)[C@@H](NC(=O)[C@@H](NC(=O)c1cnccn1)C1CCCCC1)C(C)(C)C)C(=O)C(=O)NC1CC1 [TELAPREVIR] | 40 | > 30 µM | >62 | 0.49 µM | 30 µM | 2.2 | 3 µM | 62 | 7 | 20 µM | >62 | > 30 µM | 7.4 | 3.6 µM | 3.4 µM | IC50 [1]: 0.063 µM; IC50 [2]: 0.05 µM; EC50 [5]: 5.4 µM; IC50 [6]: 0.13 µM; fold change (FC) [7]: 20.1; fold change (FC) [9]: 3.6; Activity [12]: 4.65; IC50 [13]: 0.27 µM; fold change (FC) [15]: 11.2; IC50 [16]: 0.23 µM; fold change (FC) [17]: 6.3; Activity [23]: 3; IC50 [25]: 3.4 µM; EC50 [26]: 1.1 µM; fold change (FC) [27]: >62; EC50 [30]: > 30 µM; EC50 [32]: 9.7 µM |
| NC(=O)c1ncn([C@@H]2O[C@H](CO)[C@@H](O)[C@H]2O)n1 [RIBAVIRIN] | 0.6 | 42 µM | 0.7 | 58 µM | 41 µM | 0.4 | 22 µM | 0.7 | 0.6 | 36 µM | 0.6 | 36 µM | 0.8 | 43 µM | 33 µM |  |
